Shown are actives, neighbours in structure and some others; about 2.1% of the full set was active somewhere.
zVAD death inh: inhibitors of zVAD-triggered necroptosis, primary screen, L929 cells; L929 zVAD necroptosis rescue, ATP luminescence, 24 h; with zVAD 60 µM; viability rescue, % at 10 µM; 220,000 compounds, 0.38% hits;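 active means activation, scaled between plate controls, above about 75%, limit read from the data; inactive means activation under that limit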;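 further: 0% = zVAD with DMSO and 100% = DMSO alone without zVAD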
Hck-Nef inh: inhibitors of Nef-activated human Hck kinase, primary screen, biochemical, Z-Lyte FRET, 384-well, Hck-YEEI; 220,000 compounds, 0.68% hits; inhibition, % at 20 µM; Tyrosine-protein kinase HCK (Homo sapiens), P08631; Recombinant Hck-YEEI plus Nef, Z-Lyte FRET kinase assay;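 active means Hck-Nef kinase inhibition above about 50%, limit read from the data; inactive means inhibition below that limit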;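 further: 0% = DMSO with Hck plus Nef and 100% = Hck alone without Nef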
Target sequence (P08631 whole entry, looked up): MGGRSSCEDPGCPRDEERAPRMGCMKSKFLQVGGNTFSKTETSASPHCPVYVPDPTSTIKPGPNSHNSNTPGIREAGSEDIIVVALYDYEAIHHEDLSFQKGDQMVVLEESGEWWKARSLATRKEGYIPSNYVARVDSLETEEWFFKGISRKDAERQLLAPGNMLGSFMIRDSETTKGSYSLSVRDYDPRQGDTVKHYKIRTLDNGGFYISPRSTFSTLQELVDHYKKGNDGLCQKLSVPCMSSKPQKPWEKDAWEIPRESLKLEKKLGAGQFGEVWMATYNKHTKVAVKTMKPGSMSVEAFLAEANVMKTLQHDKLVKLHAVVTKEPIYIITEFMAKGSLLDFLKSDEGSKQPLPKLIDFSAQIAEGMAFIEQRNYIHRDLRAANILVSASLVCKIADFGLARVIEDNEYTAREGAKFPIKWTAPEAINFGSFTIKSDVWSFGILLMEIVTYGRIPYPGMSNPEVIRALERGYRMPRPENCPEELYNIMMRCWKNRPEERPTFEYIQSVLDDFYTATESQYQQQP
Runt-CBFb FRET: inhibitors of RUNX1 Runt–CBFb binding, primary screen, biochemical, FRET, Cerulean-Runt, Venus-CBFb, uHTS | Cerulean-Runt/Venus-CBFb FRET ratio 530/480, 1 h | inhibition, % at 20 µM | 220,000 compounds, 0.46% hits | Runt-related transcription factor 1 (Homo sapiens) + Core-binding factor subunit beta …;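 active means inhibition over about 50% at 20 µM in the single-dose screen, limit read from the data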;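 further: 0% = DMSO wells and 100% = excess unlabeled CBFb competitor control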
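Buffer or medium: Tris pH 7.5 buffer with BSA. Assay system: Cerulean-labeled Runt domain protein. Amount: each fluorescent fusion protein 100 nM. Read-out basis: loss of energy transfer signal. Incubation: 1 h compound exposure, room temperature. Probe or stimulus: Venus-CBFb binding partner, 100 nM. Detection: FRET, excitation 422 nm, emission at 530 and 480 nm.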
TNF necrop inh: inhibitors of TNF-alpha triggered necroptosis, primary screen, cell-based, Jurkat FADD-/-, single concentration | Jurkat FADD-/- TNF necroptosis rescue, ATP luminescence, 24 h; 0 = TNF only, 100 = no-TNF cells | activation (protection from cell death), % at 10 µM | 220,000 compounds, 0.068% hits | AID 463075, 2010;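 active means activation, meaning protection from cell death, of at least 50% relative to plate controls; inactive means activation below 50%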;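 further: necroptosis triggered by 40 ng/mL TNF-alpha added together with compound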
RanGTP-Impb inh: inhibitors of RanGTP-importin-beta interaction, primary screen, biochemical, FRET, CFP-Ran, YFP-importin-beta, homogeneous; Ran GTPase (GTP-bound) - importin-beta complex; cell-free CFP-Ran/YFP-importin-beta FRET ratio; inhibition, % (concentration not given with the values); 300,000 compounds, 1.1% hits; AID 2216, 2009;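 active means more than half of the replicate wells show a fall in the fluorescence ratio signal beyond about 16%, limit read from the data, passing the limit was not always enough; inconclusive means exactly half of the replicate wells pass the set limit; inactive means fewer than half of replicates pass the limit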;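 further: 0% = DMSO wells and 100% = Ran loaded with GDP instead of GTP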
Runt-SMMHC FRET: inhibitors of RUNX1 Runt–CBFb-SMMHC binding, primary screen, biochemical, FRET, Cerulean-Runt, Venus-CBFb-SMMHC, uHTS. 220,000 compounds, 0.74% hits. inhibition, % at 20 µM. AID 1434, 2008. Cerulean-Runt/Venus-CBFb-SMMHC FRET ratio 530/480, 1 h;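 active means mean inhibition across duplicate retests at 20 µM reaching about 50%, limit read from the data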;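 further: 0% = DMSO wells and 100% = wells with excess untagged CBFb-SMMHC; inhibitors lower the FRET ratio by blocking Runt binding to CBFb-SMMHC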
zVAD death conf: inhibitors of zVAD-triggered necroptosis in L929, confirmation, L929 cells, duplicate runs; shares compounds with zVAD death inh; L929 zVAD-induced necroptosis rescue, ATP luminescence, 24 h; activation (protection from necroptosis), % at 10 µM; 760 compounds, 16% hits;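 active means mean protection from necroptosis of at least 50% over duplicate tests; inactive means mean protection below 50%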;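 further: 0% = cells with zVAD alone and 100% = vehicle cells without zVAD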
The depositor's hits bear a star; ? = inconclusive; . = no result shown.

SMILES	zVAD death inh	Hck-Nef inh	Runt-CBFb FRET	TNF necrop inh	RanGTP-Impb inh	Runt-SMMHC FRET	zVAD death conf
CC(C)C(=O)Nc1nc2ccc(S(C)(=O)=O)cc2s1	84*	23	-1	-10	1	1	9
Cc1cc(/C=C2/SC(=S)N(c3cccc(C(F)(F)F)c3)C2=O)c(C)n1-c1cccnc1	0	0	.	-18	3	.	.
COc1ccccc1NC(=O)/C(=N/OCc1ccc(C#N)cc1)C(C)=O	76*	8	1	-1	1	3	1
COc1ccc2c(c1)NC(c1cc(Cl)cc(Cl)c1O)c1cccn1-2 (stereo unspecified)	0	40	13	0	.	-6	.
O=C(Nc1ccc(NC(=O)c2cccs2)c(Cl)c1)c1ccco1	63	19	1	3	2	4	.
Cc1cccc(C(=O)OCCN2CCOCC2)c1	.	.	.	.	4	.	.
O=C(CSc1nnc2n1CCCN2C(=S)Nc1ccc(Cl)cc1)c1ccccc1	93*	0	-1	96*	-3	-4	3
COc1ccc(C(=O)NC(C)C2CC3CCC2C3)c(OC)c1 (stereo unspecified)	.	.	.	.	-2	.	.
O=C(COC(=O)c1ccc(O)cc1)Nc1ccc(OC(F)F)cc1	77*	16	-1	2	0	3	36
O=c1[nH]c2ccccc2nc1/C=C/c1ccccc1	78*	4	45	1	61*	88*	29
COc1ccc(NC(=O)CN(CC(=O)Nc2ccc(OC)cc2)C(C)(C)CO)cc1	.	.	.	.	-2	.	.
C(=N\Nc1ncnc2sc3c(c12)CCC3)/c1cccs1	81*	19	-2	-14	2	7	40
CS(=O)(=O)c1ccc2nc(NC(=O)Cc3ccccc3)sc2c1	76*	2	1	8	-1	-2	22
O=C(CNC1CCCCCC1)c1cccs1	1	3	3	3	0	-1	.
Cc1ccc(S(=O)(=O)N(Cc2ccc(Cl)cc2)c2ccccc2C(=O)NCc2ccco2)cc1	0	2	0	-2	0	-3	.
Cc1ccc(NC(=O)C2CCCN2C(=O)OCc2ccccc2)c(O)c1 (stereo unspecified)	.	.	.	.	3	.	.
CCCCn1c(O)c(N=NC(=O)c2ccco2)c2ccccc21	.	4	-7	-8	2	0	.
O=C(Nc1ccccc1)Nc1nccs1	85*	1	-2	7	-1	-8	8
CN1CCN(CCNC(=O)c2cc3c(=O)n(C)c4ccccc4c3n2C)CC1	78*	9	1	4	1	-1	28
Cc1cc2ncn(/N=C/c3cccnc3)c2cc1C	76*	2	-3	-2	-1	1	36
COc1cc(/C=N/Nc2ccccn2)ccc1O	87*	4	4	43	-3	0	75*
Cc1sc(NC(=O)Nc2ccccc2)c(C(N)=O)c1C	77*	25	44	1	11	20	1
O=C1NCC(O)=C1C=Nc1ccccc1O	77*	3	2	14	-1	0	7
CCN(CC)CCNC(=O)c1ccc2c(=O)n(CCc3ccccc3)c(=O)[nH]c2c1	89*	1	0	-1	-4	2	19
N=C1S/C(=C\c2ccc(O)cc2)C(=O)N1c1ccc(F)cc1	80*	31	-15	2	1	-34	1
SMILES	zVAD death inh	Hck-Nef inh	Runt-CBFb FRET	TNF necrop inh	RanGTP-Impb inh	Runt-SMMHC FRET	zVAD death conf
CCN(CC)c1ccc(NC(=O)Cn2c(C(C)NC(=O)c3ccccc3)nc3ccccc32)cc1 (stereo unspecified)	1	15	6	3	-2	3	.
Cc1ccc2nc(SCC(=O)N3CCN(C(=O)c4ccco4)CC3)[nH]c2c1	19	3	0	2	3	4	.
Cc1ccnc(NC(=O)CSc2cc(=O)n(C)c3ccccc23)c1	74	0	-2	15	-1	-7	.
CCOC(=O)c1ccc(OCCOc2ccccc2C)cc1	.	.	.	.	2	.	.
S=C(NCc1cccnc1)Nc1ccc(Oc2ccc(Cl)cc2)cc1	1	8	-2	-12	-1	0	.
O=C(CCc1nnc2n(CCc3ccccc3)c(=O)c3ccccc3n12)NCCCN1CCCCC1	.	.	.	.	3	.	.
Oc1ccccc1N=Cc1sc2ccccc2c1Cl	86*	-1	4	5	?	-5	3
Cc1ccc(C)c(SCC(=O)OC/C(O)=C(\C#N)c2nc3ccccc3[nH]2)c1	78*	34	22	-2	?	39	29
COc1cc(/C=N/Nc2ccnc(=O)[nH]2)ccc1O	.	.	.	.	1	.	.
CC(=O)Nc1nc2ccc(Br)cc2s1	80*	2	-1	-4	0	-1	35
COc1ccc(Br)cc1C(=O)NC(=S)Nc1ccc(Cl)c(C(=O)O)c1	1	19	1	1	-1	-6	.
CCNC(=S)N(Cc1cc2cc(C)c(C)cc2[nH]c1=O)C1CCCC1	3	13	.	-1	2	.	.
CC(=O)c1cccc(N=Nc2c(C)[nH]c3ccccc23)c1	1	1	-9	1	2	-8	.
Cc1cc(C(=O)Cn2nc(C(=O)O)c3ccccc3c2=O)c(C)n1CCc1ccc(Cl)cc1	78*	3	-2	-4	2	0	8
C=CCOc1ccc(/C=C/C(C)=N\O)cc1	79*	25	-1	1	-2	-5	10
CCCCN(C)CCCNC(=O)/C=C1\Sc2ccccc2NC1=O	75*	20	3	5	3	-2	24
Clc1ccc(-c2csc(NNC3=NCCCCC3)n2)cc1	0	0	5	-9	-3	18	.
CS(=O)(=O)c1ccc2nc(NC(=O)CS(=O)(=O)Cc3ccccc3)sc2c1	4	23	-2	2	-1	-4	.
CNC(=O)NC(=O)CN1C(=O)NC2(CCOc3ccccc32)C1=O (stereo unspecified)	.	.	.	.	-1	.	.
Cc1cc(Cl)ccc1OC(C)C(=O)N1CCCN(C(=O)C(C)Oc2ccc(Cl)cc2C)CC1 (stereo unspecified)	1	-26	-6	-7	-2	-3	.
Nc1[nH]nc2ncc3cc4ccccc4nc3c12	82*	67*	-2	-3	-4	-14	37
Cc1cc2oc(=O)cc(CN3CCOCC3)c2cc1C	-1	3	2	3	3	-2	.
